Measurements from ChEMBL document CHEMBL4725237, “Synthesis and biological evaluation of triazolyl-substituted benzyloxyacetohydroxamic acids as LpxC inhibitors” (Bioorg Med Chem, 2020).
pIC50: −log10 of the molar value. Converted amounts (≈) assume the structure as drawn.

Key:
Escherichia coli [1] = experiment: Antibacterial activity against Escherichia coli D22 incubated assessed as prevention of visible growth for 20 hrs by two-fold serial microbroth dilution method; type: functional
Summary of the method: (§1)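 Broth microdilution in LB with 5% DMSO. Overnight cultures (LB, 37 °C, 200 rpm) were diluted 1:100 and added to a twofold compound dilution series in DMSO, giving 5·10^6 cfu·mL⁻¹ and final compound 64 to 0.25 µg·mL⁻¹. Plates were incubated 20 h at 37 °C. MIC was taken as the lowest concentration with no visible growth. At least three runs on separate days.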

Escherichia coli [2] = experiment: Antibacterial activity against Escherichia coli D22 assessed as zone of growth inhibition at 10 mmol incubated for overnight by disc diffusion method; type: functional; details: dose 10 mM; time 12 hrs
Summary of the method: (§2)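 Overnight LB cultures (37 °C, 200 rpm), 150 µL spread on LB agar. 15 µL of compound (10 mM stock in DMSO) was applied to 6 mm filter paper disks, with DMSO as negative and CHIR-090 as positive control. Plates were incubated overnight at 37 °C and the diameter of the growth-inhibition zone was measured. At least three runs on separate days.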

[3] = Inhibition of LpxC C63A mutant in Escherichia coli […] preincubated for 30 mins followed by incubation for 10 mins by spectrophotometric analysis
Escherichia coli [4] = experiment: Antibacterial activity against Escherichia coli BL21 (DE3) assessed as zone of growth inhibition at 10 mmol incubated for overnight by disc diffusion method; type: functional; details: dose 10 mM; time 12 hrs; summary of the method: as §2
Escherichia coli [5] = experiment: Antibacterial activity against Escherichia coli BL21 (DE3) assessed as prevention of visible growth incubated for 20 hrs by two-fold serial microbroth dilution method; type: functional; summary of the method: as §1

Row | SMILES | MIC (Escherichia coli [1]) [µg/mL] | inhibition zone (IZ) (Escherichia coli [2]) [mm] | pIC50 [3] | inhibition zone (IZ) (Escherichia coli [4]) [mm] | MIC (Escherichia coli [5]) [µg/mL]
1 | C[C@@H](O)[C@H](NC(=O)c1ccc(C#Cc2ccc(CN3CCOCC3)cc2)cc1)C(=O)NO | 0.031 (≈ 0.0709 µM) | 37.5 | 7.12 | 31.7 | 0.25 (≈ 0.571 µM)
2 | O=C(CO[C@H](CO)c1ccc(C#Cc2ccccc2)cc1)NO | 1 (≈ 3.21 µM) | 20.5 | 4.06 | 9.5 | 64 (≈ 206 µM)
3 | O=C(CO[C@@H](CO)c1ccc(C#Cc2ccccc2)cc1)NO | 32 (≈ 103 µM) | 13 | < 3.70 | <6 | > 64
4 | O=C(CO[C@H](Cn1ccnn1)c1ccc(C#Cc2ccccc2)cc1)NO | 1 (≈ 2.76 µM) | 21 | 4.44 | <6 | > 64
5 | O=C(CO[C@H](Cn1cc(-c2ccccc2)nn1)c1ccc(OCc2ccccc2)cc1)NO | 32 (≈ 72 µM) | 10 | < 3.70 | <6 | > 64
6 | O=C(CO[C@@H](Cn1cc(-c2ccccc2)nn1)c1ccc(C#Cc2ccccc2)cc1)NO | 32 (≈ 73 µM) | 8.7 | < 3.70 | <6 | > 64
7 | O=C(CO[C@H](Cn1nncc1CO)c1ccc(C#Cc2ccccc2)cc1)NO | 1 (≈ 2.55 µM) | 29.5 | 4.63 | 10.3 | > 64
8 | O=C(CO[C@H](Cn1nncc1-c1ccccc1)c1ccc(C#Cc2ccccc2)cc1)NO | 8 (≈ 18.2 µM) | 10.7 | < 4.70 | <6 | > 64
9 | O=C(CO[C@@H](Cn1ccnn1)c1ccc(C#Cc2ccccc2)cc1)NO | ≥ 32 | 11 | < 3.70 | <6 | > 64
10 | O=C(CO[C@H](Cn1cc(-c2ccccc2)nn1)c1ccc(C#Cc2ccccc2)cc1)NO | 0.25 (≈ 0.57 µM) | 12.3 | 4.98 | <6 | > 64
11 | O=C(CO[C@H](Cn1ccnn1)c1ccc(OCc2ccccc2)cc1)NO | > 64 | 15 | < 3.70 | <6 | > 64
12 | O=C(CO[C@H](Cn1cc(CO)nn1)c1ccc(C#Cc2ccccc2)cc1)NO | 4 (≈ 10.2 µM) | 20.7 | 5.07 | <6 | > 64
